Results reported in ChEMBL document CHEMBL1212781, “VIM-19, a metallo-beta-lactamase with increased carbapenemase activity from Escherichia coli and Klebsiella pneumoniae” (2010).
In brackets after ≈: the same amount, converted by molar mass.

How the values were obtained:
Type in all cases: functional
Escherichia coli [1] = assay: Antimicrobial activity in Escherichia coli J53 strain
Procedure, shortened: (§1)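 MICs were determined by Etest on Mueller-Hinton agar plates incubated at 37°C. Susceptibility was interpreted according to CLSI guidelines.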

Escherichia coli [2] = assay: Antimicrobial activity in Escherichia coli TOP10 strain; procedure, shortened: as §1
Escherichia coli [3] = assay: microbe, parasite or virus in culture; conditions: TOP10
Klebsiella pneumoniae = assay: Antimicrobial activity in Klebsiella pneumoniae DIH-2 clinical isolate expressing beta-lactamase VIM-19 by Etest
Escherichia coli [4] = assay: microbe, parasite or virus in culture; conditions: TOP10; remark: listed apart in the source
Escherichia coli [5] = assay: Antimicrobial activity in Escherichia coli J53 transconjugate with Escherichia coli DIH-1 expressing natural plasmid containing beta-lactamase VIM-19
Procedure, shortened: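 Transconjugants came from liquid mating-out at 37°C with azide-resistant E. coli J53 as recipient, selected on agar with amoxicillin (50 μg/ml) plus azide (100 μg/ml). MICs were then read by Etest on Mueller-Hinton agar at 37°C and interpreted per CLSI.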

Escherichia coli [6] = assay: Antimicrobial activity in Escherichia coli DIH-1 expressing beta-lactamase VIM-19 by Etest
Procedure, shortened: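 MICs read by Etest on Mueller-Hinton agar incubated at 37°C. Susceptibility was categorized according to CLSI guidelines. Transconjugants were obtained in E. coli J53 by liquid mating at 37°C, with selection on agar containing amoxicillin (50 μg/ml) and azide (100 μg/ml).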

Escherichia coli [7] = assay: microbe, parasite or virus in culture; conditions: TOP10; remark: listed apart in the source
Escherichia coli [8] = assay: microbe, parasite or virus in culture; conditions: TOP10; remark: listed apart in the source

Compound | MIC (Escherichia coli [1]) | MIC (Escherichia coli [2]) | MIC (Escherichia coli [3]) | MIC (Klebsiella pneumoniae) | MIC (Escherichia coli [4]) | MIC (Escherichia coli [5]) | MIC (Escherichia coli [6]) | MIC (Escherichia coli [7]) | MIC (Escherichia coli [8])
CO/N=C(\C(=O)N[C@@H]1C(=O)N2C(C(=O)O)=C(COC(N)=O)CS[C@H]12)c1ccco1 [CEFUROXIME] | 4 µg/mL (≈ 9.43 µM) | 2 µg/mL (≈ 4.71 µM) | > 512 µg/mL | > 512 µg/mL | > 512 µg/mL | > 512 µg/mL | > 512 µg/mL |  | 
C[C@@H](O)[C@H]1C(=O)N2C(C(=O)O)=C(SCCNC=N)C[C@H]12 [IMIPENEM ANHYDROUS] |  |  |  | 8 µg/mL (≈ 26.7 µM) |  | 4 µg/mL (≈ 13.4 µM) |  |  | 
C[C@@H](O)[C@H]1C(=O)N2C(C(=O)O)=C(S[C@@H]3CN[C@H](C(=O)N(C)C)C3)[C@H](C)[C@H]12 [MEROPENEM] | 0.016 µg/mL (≈ 0.0417 µM) | 0.016 µg/mL (≈ 0.0417 µM) | 1 µg/mL (≈ 2.61 µM) | 4 µg/mL (≈ 10.4 µM) | 1 µg/mL (≈ 2.61 µM) | 0.5 µg/mL (≈ 1.3 µM) |  | 0.25 µg/mL (≈ 0.652 µM) | 0.25 µg/mL (≈ 0.652 µM)
